Publication PMC9295256 (Journal of medicinal chemistry, 2021)
“Also recorded” adds a separate entry of the source. Where two headings read alike, the source gives them in different places. Each block holds one compound with its values, some of them ahead of it.

Assays:
[1] = type: in vitro ADME, mouse
recombinant rat Nln = recombinant rat Nln (Rattus norvegicus, UniProt P42676); test: Nln activation, continuous quenched fluorescence substrate; type: biochemical; conditions: for increase in potency over the least active hit / increase in potency over the most active hit: A50 ratio; for mean Amax of the two enantiomers: mean over L and D enantiomer
[2] = tested on: co-culture of primary mouse astrocytes and immortalized mouse endothelial cells (bEnd3); type: in vitro ADME; conditions: ratio of Pe values
[3] = biological target: Rat recombinant neurolysin (Rattus norvegicus, UniProt P42676); test: Hydrolysis of endogenous substrates BK and NT by Nln, LC-MS/MS; type: biochemical; conditions: compound 10 or 30 μM, Nln 0.5 nM; for hydrolysis of BK by Nln, formation of BK-(1–5): BK 20 μM; for hydrolysis of NT by Nln, formation of NT-(1–10): NT 20 μM
Outline: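 In-house recombinant rat Nln (0.5 nM) was preincubated 10 min at 37 °C with test compound (10 or 30 µM), then given bradykinin (20 µM) for a further 10 min at 37 °C. BK-(1–5) was quantified by LC–MS/MS (water/acetonitrile with 0.1% formic acid gradient, column 40 °C) as a peak-area ratio to internal standard; n = 3.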

human ACE2 = human ACE2 (Homo sapiens, UniProt Q9BYF1); test: Peptidase selectivity: ACE2, fluorogenic substrate; type: biochemical; conditions: eight-point concentration–response up to 300 μM; substrate 10 μM
Outline: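 Recombinant human ACE2 was tested in artificial CSF at 37 °C with a 10 min preincubation of enzyme and test compound (from 30–50 mM DMSO stocks). Mca-Ala-Pro-Lys(Dnp) (10 µM) started the reaction, and fluorescence (320 nm excitation, 405 nm emission) was followed continuously for 20 min; n = 4.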

[4] = biological target: human angiotensin-converting enzyme (Homo sapiens, UniProt P12821); test: Peptidase selectivity: ACE, fluorogenic substrate; type: biochemical; conditions: eight-point concentration–response up to 300 μM; substrate 10 μM
Outline: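 Continuous fluorogenic assay with recombinant human ACE in artificial CSF at 37 °C. Test compound (from 30–50 mM DMSO stocks) was preincubated with enzyme for 10 min. The reaction was started with Mca-[…]Dnp)-OH (10 µM), and fluorescence (ex 320/em 405 nm) was read continuously for 20 min; n = 4.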

human TOP = human TOP (Homo sapiens, UniProt P52888); test: Peptidase selectivity: thimet oligopeptidase, fluorogenic substrate; type: biochemical; conditions: eight-point concentration–response up to 300 μM; substrate 15 μM
human NEP = human NEP (Homo sapiens, UniProt P08473); test: Peptidase selectivity: neprilysin, fluorogenic substrate; type: biochemical; conditions: eight-point concentration–response up to 300 μM; substrate 10 μM
[5] = Brain protein binding, rapid equilibrium dialysis; type: in vitro ADME; conditions: mouse, mouse brain homogenate (dilution factor D = 5)
Outline: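 Mouse brain homogenate spiked to 500 ng/mL final (from a 10 µg/mL aqueous dilution of DMSO solution) was dialysed against DPBS across an 8 kDa cutoff membrane for 4 h at 37 °C with 250 rpm orbital shaking. Both chambers were sampled and quantified by LC–MS/MS. fu,d = receiver/donor, corrected to undiluted fu with D = 5. Done in triplicate.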

[6] = 100% = normal enzyme turnover, mean of n = 4, 95% CI in parentheses
[7] = CD-1 (source of the primary astrocytes), mouse

Chain of human ACE2 (Q9BYF1 18-805): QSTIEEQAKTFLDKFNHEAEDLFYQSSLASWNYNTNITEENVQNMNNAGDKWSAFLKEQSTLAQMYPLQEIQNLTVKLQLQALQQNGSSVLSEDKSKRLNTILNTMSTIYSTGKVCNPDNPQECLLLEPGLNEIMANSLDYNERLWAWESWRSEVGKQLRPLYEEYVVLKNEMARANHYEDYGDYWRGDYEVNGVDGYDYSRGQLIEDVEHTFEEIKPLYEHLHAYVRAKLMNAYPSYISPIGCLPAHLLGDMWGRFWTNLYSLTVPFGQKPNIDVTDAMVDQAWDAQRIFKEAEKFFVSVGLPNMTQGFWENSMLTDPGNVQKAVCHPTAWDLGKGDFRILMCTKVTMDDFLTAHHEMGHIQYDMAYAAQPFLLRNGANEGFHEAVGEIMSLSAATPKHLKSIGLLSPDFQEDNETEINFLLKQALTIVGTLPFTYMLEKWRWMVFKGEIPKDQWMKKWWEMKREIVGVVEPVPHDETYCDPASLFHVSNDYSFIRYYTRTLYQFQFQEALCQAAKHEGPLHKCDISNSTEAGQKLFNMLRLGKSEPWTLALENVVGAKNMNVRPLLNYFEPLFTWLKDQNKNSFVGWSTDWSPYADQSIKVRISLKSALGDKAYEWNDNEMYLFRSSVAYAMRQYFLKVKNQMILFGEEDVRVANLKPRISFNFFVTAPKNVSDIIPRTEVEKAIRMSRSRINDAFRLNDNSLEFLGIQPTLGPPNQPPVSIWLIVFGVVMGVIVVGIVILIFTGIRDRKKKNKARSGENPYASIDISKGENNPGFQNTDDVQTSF
Chain of recombinant rat Nln (P42676 38-704): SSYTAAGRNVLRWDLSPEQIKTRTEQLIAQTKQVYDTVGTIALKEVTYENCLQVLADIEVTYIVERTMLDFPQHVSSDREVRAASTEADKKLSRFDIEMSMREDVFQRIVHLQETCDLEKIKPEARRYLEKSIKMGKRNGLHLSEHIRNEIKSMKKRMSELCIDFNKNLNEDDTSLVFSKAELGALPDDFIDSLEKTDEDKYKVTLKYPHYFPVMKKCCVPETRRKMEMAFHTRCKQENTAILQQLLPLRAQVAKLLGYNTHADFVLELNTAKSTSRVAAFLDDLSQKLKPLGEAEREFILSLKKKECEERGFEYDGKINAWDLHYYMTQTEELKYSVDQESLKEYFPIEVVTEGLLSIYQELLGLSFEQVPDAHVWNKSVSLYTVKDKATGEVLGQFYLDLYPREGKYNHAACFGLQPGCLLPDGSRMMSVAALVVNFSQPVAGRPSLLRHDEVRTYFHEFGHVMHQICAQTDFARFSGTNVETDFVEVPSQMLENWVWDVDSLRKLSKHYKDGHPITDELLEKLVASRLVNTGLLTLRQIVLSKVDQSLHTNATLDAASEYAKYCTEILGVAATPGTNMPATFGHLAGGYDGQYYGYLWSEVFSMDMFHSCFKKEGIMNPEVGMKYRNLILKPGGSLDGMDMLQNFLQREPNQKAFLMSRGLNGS
Chain of Rat recombinant neurolysin (P42676 38-704): as above
Chain of human angiotensin-converting enzyme (P12821 30-1306): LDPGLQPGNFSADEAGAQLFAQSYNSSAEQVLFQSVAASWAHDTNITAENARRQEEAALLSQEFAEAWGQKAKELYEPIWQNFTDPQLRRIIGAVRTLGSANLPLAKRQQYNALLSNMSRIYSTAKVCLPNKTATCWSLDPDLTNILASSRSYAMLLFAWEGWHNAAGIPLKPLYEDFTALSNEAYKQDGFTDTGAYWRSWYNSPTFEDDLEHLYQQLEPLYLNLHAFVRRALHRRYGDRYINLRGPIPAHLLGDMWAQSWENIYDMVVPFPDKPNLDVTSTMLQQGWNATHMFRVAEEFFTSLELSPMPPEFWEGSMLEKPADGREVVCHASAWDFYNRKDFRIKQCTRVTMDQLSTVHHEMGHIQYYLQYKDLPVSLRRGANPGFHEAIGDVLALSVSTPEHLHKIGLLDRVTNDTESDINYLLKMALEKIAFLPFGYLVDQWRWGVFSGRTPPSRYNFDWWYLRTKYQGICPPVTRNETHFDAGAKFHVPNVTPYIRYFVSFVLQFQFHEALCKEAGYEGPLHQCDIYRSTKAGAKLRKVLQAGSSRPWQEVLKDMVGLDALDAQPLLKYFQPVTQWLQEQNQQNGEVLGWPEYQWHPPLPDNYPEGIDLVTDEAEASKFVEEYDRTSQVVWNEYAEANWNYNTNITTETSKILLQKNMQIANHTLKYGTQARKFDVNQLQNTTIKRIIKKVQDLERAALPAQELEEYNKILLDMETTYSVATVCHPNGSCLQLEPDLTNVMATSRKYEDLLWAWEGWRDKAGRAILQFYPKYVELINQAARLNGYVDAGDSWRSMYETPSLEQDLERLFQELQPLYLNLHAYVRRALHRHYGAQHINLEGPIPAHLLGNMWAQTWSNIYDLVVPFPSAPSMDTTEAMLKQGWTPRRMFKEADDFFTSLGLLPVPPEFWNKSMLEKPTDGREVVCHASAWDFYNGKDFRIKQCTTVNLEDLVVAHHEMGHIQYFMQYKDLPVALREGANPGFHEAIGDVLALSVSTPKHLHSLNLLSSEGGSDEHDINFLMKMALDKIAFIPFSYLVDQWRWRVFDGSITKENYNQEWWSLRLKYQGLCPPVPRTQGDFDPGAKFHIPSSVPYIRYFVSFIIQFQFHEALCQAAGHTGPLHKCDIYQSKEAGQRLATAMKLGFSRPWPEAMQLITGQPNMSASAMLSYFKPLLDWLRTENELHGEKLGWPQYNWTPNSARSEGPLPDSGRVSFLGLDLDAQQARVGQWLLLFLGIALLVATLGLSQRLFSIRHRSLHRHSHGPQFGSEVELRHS
Chain of human TOP (P52888 whole entry): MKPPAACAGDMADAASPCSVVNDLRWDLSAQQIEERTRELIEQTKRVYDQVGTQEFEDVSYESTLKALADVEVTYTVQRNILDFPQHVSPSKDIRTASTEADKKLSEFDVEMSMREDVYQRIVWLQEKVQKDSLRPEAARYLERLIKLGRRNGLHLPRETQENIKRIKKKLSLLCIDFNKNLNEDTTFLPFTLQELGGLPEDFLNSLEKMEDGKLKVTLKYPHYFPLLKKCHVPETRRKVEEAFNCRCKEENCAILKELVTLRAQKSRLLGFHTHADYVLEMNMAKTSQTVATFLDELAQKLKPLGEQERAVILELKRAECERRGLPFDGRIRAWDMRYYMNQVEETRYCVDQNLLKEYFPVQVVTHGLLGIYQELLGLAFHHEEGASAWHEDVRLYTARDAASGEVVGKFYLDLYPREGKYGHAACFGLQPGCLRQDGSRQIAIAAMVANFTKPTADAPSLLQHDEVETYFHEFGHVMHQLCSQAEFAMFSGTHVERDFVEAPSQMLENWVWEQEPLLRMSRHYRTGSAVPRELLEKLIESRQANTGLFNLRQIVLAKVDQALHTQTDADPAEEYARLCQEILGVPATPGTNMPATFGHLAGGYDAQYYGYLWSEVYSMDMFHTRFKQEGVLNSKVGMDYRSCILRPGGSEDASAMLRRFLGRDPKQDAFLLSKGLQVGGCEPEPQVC
Chain of human NEP (P08473 whole entry): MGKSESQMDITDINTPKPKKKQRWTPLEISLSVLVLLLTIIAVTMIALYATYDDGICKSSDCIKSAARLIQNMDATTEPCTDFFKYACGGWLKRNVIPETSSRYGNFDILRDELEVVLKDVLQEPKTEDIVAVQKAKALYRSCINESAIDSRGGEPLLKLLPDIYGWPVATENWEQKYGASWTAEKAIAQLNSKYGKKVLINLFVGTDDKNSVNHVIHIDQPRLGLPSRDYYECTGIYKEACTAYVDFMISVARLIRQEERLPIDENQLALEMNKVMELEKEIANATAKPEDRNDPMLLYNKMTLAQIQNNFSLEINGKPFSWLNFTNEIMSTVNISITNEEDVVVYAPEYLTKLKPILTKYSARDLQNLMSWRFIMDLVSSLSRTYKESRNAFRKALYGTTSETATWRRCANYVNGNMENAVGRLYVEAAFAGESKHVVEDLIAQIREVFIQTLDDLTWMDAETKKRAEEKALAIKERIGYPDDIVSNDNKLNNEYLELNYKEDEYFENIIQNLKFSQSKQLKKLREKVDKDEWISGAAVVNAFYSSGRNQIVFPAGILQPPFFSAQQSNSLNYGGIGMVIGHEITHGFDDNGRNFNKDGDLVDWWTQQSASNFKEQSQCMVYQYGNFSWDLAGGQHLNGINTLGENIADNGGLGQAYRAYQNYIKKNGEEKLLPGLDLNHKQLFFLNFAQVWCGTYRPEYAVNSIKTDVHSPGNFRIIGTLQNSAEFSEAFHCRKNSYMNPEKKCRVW

Compound: N[C@@H](Cc1c[nH]cn1)C(=O)N[C@@H](Cc1c[nH]c2ccccc12)C(=O)O [Compound 4, His–Trp]
Papp A→B at 120 min, 10 μg/mL ([1]; CD-1, mouse): 5.33 ×10⁻⁶ cm/s

Compound: N[C@H](Cc1c[nH]cn1)C(=O)NCc1ccc(OC(F)(F)F)cc1 [Compound 5q, (R)-2-Amino-3-(1H-imidazol-4-yl)-N-(4-(trifluoromethoxy)-benzyl)propanamide]
Amax, maximum % activation achieved (95% CI) (recombinant rat Nln): 337.1 (312 to 364.9) %

Compound: N[C@@H](Cc1c[nH]cn1)C(=O)NCc1ccc(SC(F)(F)F)cc1 [Compound 5r, (S)-2-Amino-3-(1H-imidazol-4-yl)-N-(4-((trifluoromethyl)thio)-benzyl)propanamide]
Amax, maximum % activation achieved (95% CI) (recombinant rat Nln): 287.5 (277.4 to 298.4) %

Compound: N[C@H](Cc1c[nH]cn1)C(=O)NCc1ccc(SC(F)(F)F)cc1 [Compound 5s, (R)-2-Amino-3-(1H-imidazol-4-yl)-N-(4-((trifluoromethyl)thio)-benzyl)propanamide]
Amax, maximum % activation achieved (95% CI) (recombinant rat Nln): 251.5 (233.7 to 271.3) %

Compound: N[C@@H](Cc1c[nH]cn1)C(=O)Nc1ccccc1 [Compound 6a, (S)-2-Amino-3-(1H-imidazol-4-yl)-N-phenylpropanamide]
Amax, maximum % activation achieved (95% CI) (recombinant rat Nln; [6]): 466.6 (402.3 to 579.7) %

Compound: N[C@H](Cc1c[nH]cn1)C(=O)Nc1ccccc1 [Compound 6b, (R)-2-Amino-3-(1H-imidazol-4-yl)-N-phenylpropanamide]
Amax, maximum % activation achieved (95% CI) (recombinant rat Nln; [6]): 440.3 (414.9 to 470.4) %

Compound: N[C@@H](Cc1c[nH]cn1)C(=O)NCCCc1ccccc1 [Compound 7a, (S)-2-Amino-3-(1H-imidazol-4-yl)-N-(3-phenylpropyl)-propanamide]
Amax, maximum % activation achieved (95% CI) (recombinant rat Nln; [6]): 288.1 (273.6 to 303.8) %

Compound: N[C@H](Cc1c[nH]cn1)C(=O)NCCCc1ccccc1 [Compound 7b, (R)-2-Amino-3-(1H-imidazol-4-yl)-N-(3-phenylpropyl)-propanamide]
Amax, maximum % activation achieved (95% CI) (recombinant rat Nln; [6]): 281.8 (269.9 to 294.5) %

Compound: N[C@@H](Cc1c[nH]cn1)C(=O)NCCCCc1ccccc1 [Compound 8a, (S)-2-Amino-3-(1H-imidazol-4-yl)-N-(4-phenylbutyl)-propanamide]
Amax, maximum % activation achieved (95% CI) (recombinant rat Nln; [6]): 328 (309 to 351) %

Compound: N[C@H](Cc1c[nH]cn1)C(=O)NCCCCc1ccccc1 [Compound 8b, (R)-2-Amino-3-(1H-imidazol-4-yl)-N-(4-phenylbutyl)-propanamide]
Amax, maximum % activation achieved (95% CI) (recombinant rat Nln; [6]): 233.8 (215.9 to 254.8) %

Compound: N[C@@H](Cc1c[nH]cn1)C(=O)NCCc1c[nH]c2ccccc12 [Compound 9d, (S)-N-(2-(1H-Indol-3-yl)ethyl)-2-amino-3-(1H-imidazol-4-yl)-propanamide]
increase in BBB permeability / brain penetration over hit compounds 1 and 4 [2]: 4–5 fold | Papp A→B at 120 min, 10 μg/mL [1, 7]: 17.8 ×10⁻⁶ cm/s | hydrolysis of BK by Nln, formation of BK-(1–5) [3]: enhanced hydrolysis of BK | hydrolysis of NT by Nln, formation of NT-(1–10) [3]: hydrolysis of NT by Nln was also enhanced | effect on catalytic activity of ACE2 (human ACE2): inhibition of ACE2 at high concentrations | effect on catalytic activity of ACE [4]: inhibition of ACE at high concentration | effect on catalytic activity of TOP (human TOP): only exhibited inhibition at concentrations approaching 300 μM | effect on catalytic activity of NEP (human NEP): None of the three compounds showed appreciable inhibition | fraction unbound at 4 h, 500 ng/mL [5]: 0.14 ± 0.012

Compound: N[C@H](Cc1c[nH]cn1)C(=O)NCCc1c[nH]c2ccccc12 [Compound 9e, (R)-N-(2-(1H-Indol-3-yl)ethyl)-2-amino-3-(1H-imidazol-4-yl)-propanamide]
Amax, maximum % activation achieved (95% CI) (recombinant rat Nln; [6]): 132 (122.5 to 143.6) % | Amax, maximum % activation achieved (95% CI) (recombinant rat Nln; 100% = normal enzyme turnover, mean of n = 4, 95% CI in parentheses, listed as D-9e): 132%

Compound: N[C@@H](Cc1c[nH]cn1)C(=O)NCc1cccc2ccccc12 [Compound 10c, (S)-2-Amino-3-(1H-imidazol-4-yl)-N-(naphthalen-1-ylmethyl)-propanamide]
increase in BBB permeability / brain penetration over hit compounds 1 and 4 [2]: 4–5 fold | hydrolysis of BK by Nln, formation of BK-(1–5) [3]: enhanced hydrolysis of BK | hydrolysis of NT by Nln, formation of NT-(1–10) [3]: hydrolysis of NT by Nln was also enhanced | Amax, maximum % activation achieved (95% CI) (recombinant rat Nln; [6]): 264 (256.3 to 272.6) % | increase in potency over the least active hit (recombinant rat Nln): > 30 fold | increase in potency over the most active hit (recombinant rat Nln): > 10 fold | effect on catalytic activity of ACE2 (human ACE2): no inhibition up to 300 μM | effect on catalytic activity of ACE [4]: no inhibition at the maximum concentration tested | effect on catalytic activity of TOP (human TOP): No appreciable inhibition | effect on catalytic activity of NEP (human NEP): None of the three compounds showed appreciable inhibition

Compound: N[C@H](Cc1c[nH]cn1)C(=O)NCc1cccc2ccccc12 [Compound 10d, (R)-2-Amino-3-(1H-imidazol-4-yl)-N-(naphthalen-1-ylmethyl)-propanamide]
Amax, maximum % activation achieved (95% CI) (recombinant rat Nln; [6]): 343 (325.2 to 363.5) %

Compound: N[C@@H](Cc1c[nH]cn1)C(=O)Nc1cccc2cccnc12 [Compound 11a, (S)-2-Amino-3-(1H-imidazol-4-yl)-N-(quinolin-8-yl)propanamide]
increase in BBB permeability / brain penetration over hit compounds 1 and 4 [2]: 4–5 fold | Papp A→B at 120 min, 10 μg/mL [1, 7]: 19 ×10⁻⁶ cm/s | hydrolysis of BK by Nln, formation of BK-(1–5) [3]: enhanced hydrolysis of BK | hydrolysis of NT by Nln, formation of NT-(1–10) [3]: hydrolysis of NT by Nln was also enhanced | Amax, maximum % activation achieved (95% CI) (recombinant rat Nln; [6]): 281.2 (266.7 to 297.1) % | increase in potency over the least active hit (recombinant rat Nln): > 30 fold | increase in potency over the most active hit (recombinant rat Nln): > 10 fold | mean Amax of the two enantiomers (recombinant rat Nln): 285% | effect on catalytic activity of ACE2 (human ACE2): inhibition of ACE2 at high concentrations | effect on catalytic activity of ACE [4]: inhibition of ACE at high concentration | effect on catalytic activity of TOP (human TOP): No appreciable inhibition | effect on catalytic activity of NEP (human NEP): None of the three compounds showed appreciable inhibition | fraction unbound at 4 h, 500 ng/mL [5]: 0.062 ± 0.011

Compound: N[C@H](Cc1c[nH]cn1)C(=O)Nc1cccc2cccnc12 [Compound 11b, (R)-2-Amino-3-(1H-imidazol-4-yl)-N-(quinolin-8-yl)propanamide]
Amax, maximum % activation achieved (95% CI) (recombinant rat Nln; [6]): 288.3 (274.3 to 303.3) % | mean Amax of the two enantiomers (recombinant rat Nln): 285%

Compound: N-(2-(1H-Indol-3-yl)ethyl)-3-(1H-imidazol-4-yl)propanamide [Compound 9c]
A50, half maximal activation concentration (95% CI) (recombinant rat Nln): Inactive | Amax, maximum % activation achieved (95% CI) (recombinant rat Nln): Inactive | Nln activation, result in words (recombinant rat Nln): complete amelioration of activity; also recorded: ameliorates activity

Other lines, results leading:

Amax, maximum % activation achieved (95% CI) (recombinant rat Nln): 323.7 (310.3 to 337.9) %
Compound: N[C@@H](Cc1c[nH]cn1)C(=O)NCCc1ccc2ccccc2c1 [Compound 9f, (S)-2-Amino-3-(1H-imidazol-4-yl)-N-(2-(naphthalen-2-yl)ethyl)-propanamide]

Amax, maximum % activation achieved (95% CI) (recombinant rat Nln): 339.8 (325.4 to 355.4) %
Compound: N[C@H](Cc1c[nH]cn1)C(=O)NCCc1ccc2ccccc2c1 [Compound 9g, (R)-2-Amino-3-(1H-imidazol-4-yl)-N-(2-(naphthalen-2-yl)ethyl)-propanamide]

Amax, maximum % activation achieved (95% CI) (recombinant rat Nln; [6]): 210.9 (191.7 to 231.9) %
Compound: N[C@@H](Cc1c[nH]cn1)C(=O)NCc1ccc2ccccc2c1 [Compound 10a, (S)-2-Amino-3-(1H-imidazol-4-yl)-N-(naphthalen-2-ylmethyl)-propanamide]

Amax, maximum % activation achieved (95% CI) (recombinant rat Nln; [6]): 197.5 (184.9 to 214.8) %
Compound: N[C@H](Cc1c[nH]cn1)C(=O)NCc1ccc2ccccc2c1 [Compound 10b, (R)-2-Amino-3-(1H-imidazol-4-yl)-N-(naphthalen-2-ylmethyl)-propanamide]

Nln activation, result in words (recombinant rat Nln): ameliorates activity | Amax, maximum % activation achieved (95% CI) (recombinant rat Nln; [6]): Inactive | A50, half maximal activation concentration (95% CI) (recombinant rat Nln; recombinant rat Nln, QFS […] μM, 37 °C, mean of n = 4, 95% CI in parentheses): Inactive
Compound: (S)-tert-Butyl(1-((2-(1H-indol-3-yl)ethyl)amino)-3-(1H-imidazol-4-yl)-1-oxopropan-2-yl)carbamate [Compound 9b]
